Assay results as given in ChEMBL document CHEMBL2390937, “Evaluation of selective inhibitors of 11β-HSD1 for the treatment of hypertension” (Bioorg Med Chem Lett, 2013).
pIC50, pKd, pKi: −log10 of the molar value. Activity calls are given as the source filed them. The calls are words filed in the database; no cut-off is given here.

Key:
[1] = Drug level in spontaneously hypertensive rat CSF at 10 mg/kg measured after 4 hrs; type: ADME, organism-based, Cerebrospinal fluid; parameters: dose 10 mg/kg; conditions: read-out: Drug uptake
How it was run: (§1)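 Rats received 10 mg/kg and were sacrificed at peak (about 4 h) or trough (about 24 h) post dose. Total and free drug were measured in plasma, isolated brain and CSF, and the brain/plasma ratio was derived from these.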

[2] = Plasma concentration in spontaneously hypertensive rat model at 10 mg/kg measured after 24 hrs; type: ADME, organism-based; parameters: dose 10 mg/kg; how it was run: as §1
[3] = Total drug level in spontaneously hypertensive rat brain at 10 mg/kg measured after 24 hrs; type: ADME, organism-based; parameters: dose 10 mg/kg; conditions: read-out: Drug uptake; how it was run: as §1
Rattus norvegicus [4] = assay: Antihypertensive activity in spontaneously hypertensive rat model assessed as reduction in systolic BP at 10 mg/kg for 7 days; type: functional
How it was run: (§2)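 Spontaneously hypertensive rats implanted with telemetry abdominal aorta catheters and dosed daily at 10 mg/kg over 7 days. Heart rate and systolic and diastolic BP were recorded, with change from baseline compared against vehicle-treated animals.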

[5] = Plasma concentration in spontaneously hypertensive rat model at 10 mg/kg measured after 4 hrs; type: ADME, organism-based; parameters: dose 10 mg/kg; how it was run: as §1
Plasma [6] = assay: Free plasma concentration in spontaneously hypertensive rat at 10 mg/kg measured after 4 hrs; type: ADME, organism-based; parameters: dose 10 mg/kg; conditions: in vivo; how it was run: as §1
[7] = Ratio of drug level in brain to plasma of spontaneously hypertensive rat at 10 mg/kg; type: ADME, organism-based; parameters: dose 10 mg/kg; conditions: read-out: BPR; how it was run: as §1
Plasma [8] = assay: Free plasma concentration in spontaneously hypertensive rat at 10 mg/kg measured after 24 hrs; type: ADME, organism-based; parameters: dose 10 mg/kg; conditions: in vivo; how it was run: as §1
[9] = Total drug level in spontaneously hypertensive rat brain at 10 mg/kg measured after 4 hrs; type: ADME, organism-based; parameters: dose 10 mg/kg; conditions: read-out: Drug uptake; how it was run: as §1
Brain [10] = assay: Free drug level in spontaneously hypertensive rat brain at 10 mg/kg measured after 4 hrs; type: ADME, organism-based; parameters: dose 10 mg/kg; conditions: in vivo; how it was run: as §1
[11] = biological target: 11-beta-hydroxysteroid dehydrogenase 1 (Rattus norvegicus, UniProt P16232); assay: Inhibition of rat 11beta-HSD1
Brain [12] = assay: Free drug level in spontaneously hypertensive rat brain at 10 mg/kg measured after 24 hrs; type: ADME, organism-based; parameters: dose 10 mg/kg; conditions: in vivo; how it was run: as §1
[13] = Drug level in spontaneously hypertensive rat CSF at 10 mg/kg measured after 24 hrs; type: ADME, organism-based, Cerebrospinal fluid; parameters: dose 10 mg/kg; conditions: read-out: Drug uptake; how it was run: as §1
Rattus norvegicus [14] = assay: Antihypertensive activity in spontaneously hypertensive rat model assessed as reduction in heart rate at 10 mg/kg for 7 days; type: functional, organism-based; parameters: dose 10 mg/kg; how it was run: as §2
Rattus norvegicus [15] = assay: Antihypertensive activity in spontaneously hypertensive rat model assessed as reduction in diastolic BP at 10 mg/kg for 7 days; type: functional, organism-based; parameters: dose 10 mg/kg; how it was run: as §2
Mus musculus [16] = assay: Antihypertensive activity in telemeterized wild type mouse assessed as reduction in systolic BP at 30 mg/kg/day for 11 days; type: functional
How it was run: (§3)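 Telemeterized 11β-HSD1 knockout mice and wild-type controls (not littermates) were dosed at 30 mg/kg/day. Systolic BP change was compared with vehicle-treated mice of each genotype, and plasma exposure was also measured.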

[17] = test system: 11-beta-HSD1 (Rattus norvegicus); assay: Binding affinity to rat liver microsomal 11beta-HSD1 by radiometric competition assay
[18] = biological target: 11-beta-HSD2 (Homo sapiens); assay: Inhibition of human microsomal 11beta-HSD2 assessed as inhibition of […] by cell-based assay
Mus musculus [19] = assay: Antihypertensive activity in telemeterized 11beta-HSD1 KO mouse assessed as reduction in systolic BP at 30 mg/kg/day for 11 days; type: functional; how it was run: as §3
Homo sapiens [20] = organism: Homo sapiens; assay: Antihypertensive activity in hypertensive patients assessed as placebo-corrected diastolic BP at 7 mg/day
Homo sapiens [21] = organism: Homo sapiens; assay: Antihypertensive activity in hypertensive patients assessed as placebo-corrected systolic BP at 7 mg/day
Homo sapiens [22] = organism: Homo sapiens; assay: Antihypertensive activity in hypertensive patients assessed as placebo-corrected systolic BP at 6 mg/day
Homo sapiens [23] = organism: Homo sapiens; assay: Antihypertensive activity in hypertensive patients assessed as placebo-corrected diastolic BP at 6 mg/day

11-beta-hydroxysteroid dehydrogenase 1, sequence (P16232 whole entry): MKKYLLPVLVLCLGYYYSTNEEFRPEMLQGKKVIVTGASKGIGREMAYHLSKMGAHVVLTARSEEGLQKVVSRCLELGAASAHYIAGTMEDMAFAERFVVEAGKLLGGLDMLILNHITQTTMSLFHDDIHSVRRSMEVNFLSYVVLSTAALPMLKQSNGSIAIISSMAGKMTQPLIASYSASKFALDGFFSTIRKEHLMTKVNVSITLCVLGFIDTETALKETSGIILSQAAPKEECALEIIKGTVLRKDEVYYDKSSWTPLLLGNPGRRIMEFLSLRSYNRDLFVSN

Structure (SMILES) | concentration at 4 h [1] | concentration at 24 h [2] | concentration at 24 h [3] | Activity (Rattus norvegicus [4]) | concentration at 4 h [5] | Cp(f) (Plasma [6]) | Kp [7] | Cp(f) (Plasma [8]) | concentration at 4 h [9] | Drug uptake(free) (Brain [10]) | pIC50 [11] | pKi [11] | Drug uptake(free) (Brain [12]) | concentration at 24 h [13] | Activity (Rattus norvegicus [14]) | Activity (Rattus norvegicus [15]) | further results
CCS(=O)(=O)CC12CCC(c3nnc(-c4ccccc4C(F)(F)F)n3C)(CC1)CC2 | 2.1 µM | 10.2 µM | 0.8 µM | 3 mmHg | 27.7 µM | 8 µM | < 1 | 2.1 µM | 3.1 µM | 1.3 µM | 8.04 | 7.88 | 0.2 µM | 0.7 µM | Active | Active | –
Cn1c(-c2ccccc2C(F)(F)F)nnc1C12CCC(c3noc(C(C)(F)F)n3)(CC1)CC2 | 4.4 µM | 25.4 µM | 55.4 µM | >15 mmHg | 25 µM | 2.5 µM | > 1 | 2.4 µM | 60.5 µM | 3 µM | 8.35 | 8.15 | 2.4 µM | 3.4 µM | Active | Active | Activity (Mus musculus [16]): -8 mmHg; Bmax ([17]; tested as the 3H-labelled form): 55500 fmol/mg; pIC50 [18]: 5.51; Activity (Mus musculus [19]): -5.8 mmHg
CCS(=O)(=O)CCCC12CCC(c3nnc(-c4ccccc4C(F)(F)F)n3C)(CC1)CC2 [MK-0736] | – | – | – | – | – | – | – | – | – | – | – | – | – | – | – | – | Activity (Homo sapiens [20]): -4.4 mmHg; Activity (Homo sapiens [21]): -7.7 mmHg
F[C@H]1C[C@](c2ccc(Cl)cc2)(c2nnc(C3CC3)n2C2CC2)C1 | – | – | – | – | – | – | – | – | – | – | – | – | – | – | – | – | Activity (Homo sapiens [22]): -7.9 mmHg; Activity (Homo sapiens [23]): -5.4 mmHg
[3H]c1cc(-c2nnc(C34CCC(c5noc(C(C)(F)F)n5)(CC3)CC4)n2C)c(C(F)(F)F)cc1[3H] | – | – | – | – | – | – | – | – | – | – | – | – | – | – | – | – | pKd [17]: 7.96
CCS(=O)(=O)CCC12CCC(c3nnc(-c4ccccc4C(F)(F)F)n3C)(CC1)CC2 | 5.1 µM | 6 µM | 0.7 µM | 3 mmHg | 24.2 µM | 9.5 µM | < 1 | 1.9 µM | 5 µM | 0.5 µM | 8.22 | 8.41 | 0.2 µM | 0.7 µM | Active | Active | –
Cn1c(-c2ccccc2C(F)(F)F)nnc1C12CCC(c3nc(-c4ccc(F)cc4)no3)(CC1)CC2 | 0.2 µM | 12.1 µM | 39.1 µM | >15 mmHg | 13.9 µM | 0.07 µM | > 1 | 0.05 µM | 44.4 µM | 0.08 µM | – | – | 0.06 µM | 0.2 µM | Active | Active | –
